According to ChEMBL document CHEMBL1156597, “Structure-activity relationship of kahalalide F synthetic analogues” (J Med Chem, 2008):

How the values were obtained:
DU-145 = assay: Cytotoxicity against human DU145 cells after 48 hrs by SRB assay; type: functional, cell-based; settings: Homo sapiens, DU-145, 48 h; for CC50: read-out: LC50 (the source's name)
Summary of the method: (§1)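 Cells grown in RPMI 1640 with 10% FBS and penicillin/streptomycin at 37 °C and 5% CO₂, trypsinized, then seeded at 5 × 10³/well. After 18 h drug-free attachment, samples in DMSO/EtOH/PBS (0.5:0.5:99) were added for 48 h continuous exposure. Cells were fixed with cold TCA (1 h, 4 °C) and stained with SRB (10 min). Tris-solubilized stain read at 490 nm. Triplicate wells, mean ± SD; GI₅₀ derived.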

LNCaP = assay: Cytotoxicity against human LNcaP cells after 48 hrs by SRB assay; type: functional; settings: for CC50: read-out: LC50 (the source's name); summary of the method: as §1
[1] = Cytotoxicity against human IGROV cells after 48 hrs by SRB assay; type: functional; settings: for CC50: read-out: LC50 (the source's name); summary of the method: as §1
[2] = Cytotoxicity against human IGROV-ET cells after 48 hrs by SRB assay; type: functional; settings: for CC50: read-out: LC50 (the source's name); summary of the method: as §1
SK-BR-3 = assay: Cytotoxicity against human SKBR3 cells after 48 hrs by SRB assay; type: functional; settings: SK-BR-3, 48 h; for CC50: read-out: LC50 (the source's name); summary of the method: as §1
SK-MEL-28 = assay: Cytotoxicity against human SK-MEL-28 cells after 48 hrs by SRB assay; type: functional, cell-based; settings: Homo sapiens, SK-MEL-28, 48 h; for CC50: read-out: LC50 (the source's name); summary of the method: as §1
A549 = assay: Cytotoxicity against human A549 cells after 48 hrs by SRB assay; type: functional, cell-based; settings: Homo sapiens, A549, 48 h; summary of the method: as §1
K562 = assay: Cytotoxicity against human K562 cells after 48 hrs by SRB assay; type: functional; settings: K562, 48 h; for CC50: read-out: LC50 (the source's name); summary of the method: as §1
PANC-1 = assay: Cytotoxicity against human PANC1 cells after 48 hrs by SRB assay; type: functional; settings: PANC-1, 48 h; for CC50: read-out: LC50 (the source's name); summary of the method: as §1
HT-29 = assay: Cytotoxicity against human HT29 cells after 48 hrs by SRB assay; type: functional, cell-based; settings: Homo sapiens, HT-29, 48 h; for CC50: read-out: LC50 (the source's name); summary of the method: as §1
LoVo [3] = assay: Cytotoxicity against human LoVo cells after 48 hrs by SRB assay; type: functional; settings: for CC50: read-out: LC50 (the source's name)
LoVo [4] = assay: Cytotoxicity against human doxorubicin resistant LoVo cells after 48 hrs by SRB assay; type: functional; settings: for CC50: read-out: LC50 (the source's name); summary of the method: as §1
HeLa = assay: Cytotoxicity against human HeLa cells after 48 hrs by SRB assay; type: functional; settings: for CC50: read-out: LC50 (the source's name); summary of the method: as §1
[5] = Cytotoxicity against human HeLa-APL cells after 48 hrs by SRB assay; type: functional; summary of the method: as §1

SMILES: C/C=C1\NC(=O)[C@H](Cc2ccccc2)NC(=O)[C@@H](C(C)C)NC(=O)[C@@H]([C@H](C)CC)NC(=O)[C@H](NC(=O)[C@H](NC(=O)[C@H](CCCN)NC(=O)[C@H]2CCCN2C(=O)[C@H](NC(=O)[C@@H](NC(=O)[C@@H](NC(=O)[C@@H](C(C)C)N(CCCCCC)CCCCCC)[C@@H](C)O)C(C)C)C(C)C)[C@H](C)CC)[C@H](C)OC(=O)[C@H](C(C)C)NC1=O
- CC50 (DU-145): 2280 nM
- GI50 (LNCaP): 3720 nM
- TGI (LNCaP): 3300 nM
- CC50 (LNCaP): 1480 nM
- CC50 [1]: 1210 nM
- CC50 [2]: 4230 nM
- CC50 (SK-BR-3): 3530 nM
- CC50 (SK-MEL-28): 1660 nM
- LC50 (A549): 1160 nM
- CC50 (K562): 1900 nM
- CC50 (PANC-1): 2270 nM
- CC50 (HT-29): 2030 nM
- CC50 (LoVo [3]): 4060 nM
- CC50 (LoVo [4]): 3780 nM
- CC50 (HeLa): 1050 nM
- GI50 [5]: 1810 nM
- LC50 (concentration giving 50% net cell kill) [5]: 1220 nM
- TGI [5]: 1580 nM

SMILES: C/C=C1\NC(=O)[C@H](Cc2ccccc2)NC(=O)[C@@H](C(C)C)NC(=O)[C@@H]([C@H](C)CC)NC(=O)[C@H](NC(=O)[C@H](NC(=O)[C@H](CCCN)NC(=O)[C@H]2CCCN2C(=O)[C@H](NC(=O)[C@@H](NC(=O)[C@H](C)NC(=O)[C@H](NC(=O)CCCC(C)C)C(C)C)C(C)C)C(C)C)[C@H](C)CC)[C@H](C)OC(=O)[C@H](C(C)C)NC1=O
- TGI (DU-145): 1250 nM
- GI50 (DU-145; read-out: GI50): 1420 nM
- CC50 (DU-145): 1100 nM
- GI50 (LNCaP): 1380 nM
- TGI (LNCaP): 1160 nM
- CC50 (LNCaP): 967 nM
- CC50 [1]: 503 nM
- GI50 [2]: 808 nM
- GI50 ([2]; read-out: GI50): 1230 nM
- CC50 [2]: 561 nM
- CC50 (SK-BR-3): 371 nM
- TGI (SK-MEL-28): 1190 nM
- GI50 (SK-MEL-28; read-out: GI50): 1240 nM
- CC50 (SK-MEL-28): 1150 nM
- GI50 (A549): 585 nM
- LC50 (A549): 4930 nM
- GI50 (A549; read-out: GI50): 641 nM
- GI50 (K562): 822 nM
- TGI (K562): 1610 nM
- CC50 (K562): 1970 nM
- GI50 (PANC-1): 1160 nM
- TGI (PANC-1): 1420 nM
- CC50 (PANC-1): 1810 nM
- CC50 (HT-29): 437 nM
- GI50 (LoVo [3]): 2050 nM
- TGI (LoVo [3]): 2070 nM
- CC50 (LoVo [3]): 338 nM
- GI50 (LoVo [4]): 1080 nM
- TGI (LoVo [4]): 1190 nM
- CC50 (LoVo [4]): 306 nM
- GI50 (HeLa): 1270 nM
- TGI (HeLa): 1120 nM
- CC50 (HeLa): 998 nM
- GI50 [5]: 1280 nM
- LC50 (concentration giving 50% net cell kill) [5]: 873 nM
- TGI [5]: 1060 nM

SMILES: C/C=C1\NC(=O)[C@H](Cc2ccccc2)NC(=O)[C@@H](C(C)C)NC(=O)[C@@H]([C@H](C)CC)NC(=O)[C@H](NC(=O)[C@H](NC(=O)[C@H](CCCN)NC(=O)[C@H]2CCCN2C(=O)[C@H](NC(=O)[C@@H](NC(=O)[C@@H](NC(=O)[C@H](NC(=O)CC[C@@H](C)[C@H]2CC[C@H]3[C@@H]4CC[C@@H]5C[C@H](OC(=O)C(F)(F)F)CC[C@]5(C)[C@H]4CC[C@]23C)C(C)C)[C@@H](C)O)C(C)C)C(C)C)[C@H](C)CC)[C@H](C)OC(=O)[C@H](C(C)C)NC1=O
- GI50 (DU-145): 524 nM
- GI50 (DU-145; read-out: GI50): 394 nM
- CC50 (DU-145): 568 nM
- GI50 (LNCaP): 851 nM
- TGI (LNCaP): 912 nM
- CC50 (LNCaP): 980 nM
- GI50 [1]: 500 nM
- GI50 ([1]; read-out: GI50): 375 nM
- CC50 [1]: 404 nM
- GI50 [2]: 406 nM
- GI50 ([2]; read-out: GI50): 352 nM
- CC50 [2]: 468 nM
- TGI (SK-BR-3): 166 nM
- GI50 (SK-BR-3; read-out: GI50): 118 nM
- CC50 (SK-BR-3): 233 nM
- GI50 (SK-MEL-28): 190 nM
- GI50 (SK-MEL-28; read-out: GI50): 209 nM
- CC50 (SK-MEL-28): 172 nM
- GI50 (A549): 949 nM
- LC50 (A549): 851 nM
- GI50 (A549; read-out: GI50): 1060 nM
- GI50 (K562): 967 nM
- TGI (K562): 795 nM
- CC50 (K562): 1170 nM
- GI50 (PANC-1): 1640 nM
- TGI (PANC-1): 1440 nM
- CC50 (PANC-1): 1440 nM
- GI50 (HT-29): 387 nM
- TGI (HT-29): 450 nM
- CC50 (HT-29): 761 nM
- GI50 (LoVo [3]): 340 nM
- TGI (LoVo [3]): 374 nM
- CC50 (LoVo [3]): 795 nM
- GI50 (LoVo [4]): 227 nM
- TGI (LoVo [4]): 220 nM
- CC50 (LoVo [4]): 211 nM
- GI50 (HeLa): 1070 nM
- TGI (HeLa): 978 nM
- CC50 (HeLa): 886 nM
- GI50 [5]: 1040 nM
- LC50 (concentration giving 50% net cell kill) [5]: 638 nM
- TGI [5]: 802 nM
